These results are taken from ChEMBL document CHEMBL1139076, “Structural simplification of bioactive natural products with multicomponent synthesis: dihydropyridopyrazole analogues of podophyllotoxin” (2007).

For assay [1], the system named is Jurkat. The experiment in a line: Cytotoxicity against human Jurkat cells assessed as viability at 5 uM after 48 hrs by MTT method relative to control. It is filed as functional. The settings on record: read-out: Activity. Summed up:
(§1)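 Cells treated 48 h with compound at final 5 µM. Viability was read as mitochondrial dehydrogenase activity by MTT and expressed as % of the 100% DMSO control. Values are mean ± s.d. from two experiments.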

The subject of the next assay is HeLa. As to the kind of experiment: Cytotoxicity against human HeLa cells assessed as viability at 5 uM after 48 hrs by MTT method relative to control. The settings on record: read-out: Activity. It is filed as functional. Summed up: as §1
(Tetrazolium dyes change colour on reduction, which living cells bring about.)

The nature of assay [2]: Cytotoxicity against human MCF7AZ cells assessed as viability at 5 uM after 48 hrs by MTT method relative to control. It is filed as functional. The settings on record: MCF7/AZ, read-out: Activity. Summed up:
as §1

Assay [3] concerns Jurkat. As to the kind of experiment: Induction of apoptosis in human Jurkat cells at 5 uM by flow cytometric annexin-V/propidium iodide assay. It is filed as functional, cell-based. The settings on record: TDE = time-dependent effect. Summed up:
(§2)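 Jurkat cells were treated for 12, 24, 36 or 48 h against a DMSO control. Apoptosis was scored by flow cytometry after annexin-V/propidium iodide staining.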
A general note: Flow cytometry measures light scatter and fluorescence of single cells or particles in a stream.

Assay [4] concerns Jurkat. The experiment in a line: Induction of apoptosis in human Jurkat cells at 5 uM after 48 hrs by flow cytometric annexin-V/propidium iodide assay. It is filed as functional. Summed up:
as §2

A short description of assay [5]: Cytotoxicity against human MCF7AZ cells assessed as viability at 50 uM after 48 hrs by MTT method relative to control. It is filed as functional. The settings on record: MCF7/AZ, read-out: Activity. Summed up:
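MCF7-AZ cells were exposed 48 h to compound at final 50 µM. Viability was read as mitochondrial dehydrogenase activity by MTT, relative to DMSO control.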

For assay [6], the system named is Jurkat. The experiment in a line: Induction of apoptosis in human Jurkat cells at 50 uM after 48 hrs by flow cytometric annexin-V/propidium iodide assay. It is filed as functional. Summed up: as §2
The test system of assay [7] is Jurkat. As to the kind of experiment: Induction of apoptosis in human Jurkat cells at 50 uM by flow cytometric annexin-V/propidium iodide assay. It is filed as functional, cell-based. The settings on record: TDE = time-dependent effect. The essentials:
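Human T-cell leukemia Jurkat cells were exposed to compound alongside a DMSO control and harvested after 12, 24, 36 and 48 hours. Apoptosis was read by flow cytometry after annexin-V and propidium iodide staining.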

On to `Cc1n[nH]c2c1C(c1c(C)nc3sccn13)C1=C(COC1=O)N2` (stereo not given), for which the results for the viability at 5 µM (in the assay on Jurkat [1]; with HeLa; in assay [2]) were 85%, 84% and 100%, respectively.

On to `COc1cc(C2C3=C(COC3=O)Nc3[nH]nc(C)c32)cc([N+](=O)[O-])c1O` (stereo not given), for which the viability at 5 µM in the assay on Jurkat [1] is 90%; with HeLa, 78%; in assay [2] it was 89%.

`Cc1n[nH]c2c1C(c1cccc(F)c1)C1=C(COC1=O)N2` (stereo not given): the viability at 5 µM amounted to 84% in the assay on Jurkat [1], 99% in the assay with HeLa and 76% in assay [2].

Regarding `Cc1n[nH]c2c1C(c1cccc(Br)c1)C1=C(COC1=O)N2` (stereo not given), the viability at 5 µM with Jurkat [1] came out at 68%; in the assay with HeLa, 51%; in assay [2], 63%. The Activity result with Jurkat [3] was “tde”; in the assay on Jurkat [4] it was 70%.

Take `Cc1n[nH]c2c1C(c1ccc(Br)cc1)C1=C(COC1=O)N2` (stereo not given): the values for the viability at 5 µM (in the assay on Jurkat [1]; with HeLa; in assay [2]) were 90%, 62% and 92%, respectively.

`Cc1n[nH]c2c1C(c1ccccc1[N+](=O)[O-])C1=C(COC1=O)N2` (stereo not given): the figures for the viability at 5 µM (in the assay on Jurkat [1]; with HeLa; in assay [2]) were 64%, 71% and 99%, respectively.

Turning to `C=C(C)[C@@H]1CC=C(C2C3=C(COC3=O)Nc3[nH]nc(C)c32)CC1` (stereo not given in full), the viability at 5 µM in the assay on Jurkat [1] worked out at 89%; in the assay with HeLa, 95%; in assay [2], 91%.

Consider `COc1cc([C@H]2C3=C(COC3=O)Nc3cc4c(cc32)OCO4)cc(OC)c1OC`, for which the viability at 5 µM is 54% with Jurkat [1], 54% in the assay with HeLa and 52% in assay [2].

As to `Cc1n[nH]c2c1C(c1ccncc1)C1=C(COC1=O)N2` (stereo not given), the viability at 5 µM with Jurkat [1] stood at 92%; with HeLa, 94%; in assay [2] it was 100%.

For `Cc1n[nH]c2c1C(c1cccs1)C1=C(COC1=O)N2` (stereo not given), the viability at 5 µM turned out to be 74% in the assay with Jurkat [1], 82% in the assay on HeLa and 98% in assay [2].

Turning to `Cc1nc2ccccc2nc1C1C2=C(COC2=O)Nc2[nH]nc(C)c21` (stereo not given), the results for the viability at 5 µM (in the assay with Jurkat [1]; with HeLa; in assay [2]) were 97%, 72% and 100%, respectively.

Take `Cc1n[nH]c2c1C(c1cccnc1)C1=C(COC1=O)N2` (stereo not given): the viability at 5 µM in the assay on Jurkat [1] was found to be 88%; in the assay on HeLa, 69%; in assay [2], 96%.

In the case of `CCOc1c(Br)cc(C2C3=C(COC3=O)Nc3[nH]nc(C)c32)cc1OC` (stereo not given), the viability at 5 µM was found to be 28% with Jurkat [1], 52% with HeLa and 49% in assay [2].

In the case of `COc1cc([C@@H]2c3cc4c(cc3[C@@H](O[C@@H]3O[C@@H]5CO[C@@H](C)O[C@H]5[C@H](O)[C@H]3O)[C@H]3COC(=O)[C@H]23)OCO4)cc(OC)c1O` [ETOPOSIDE], the viability at 5 µM in the assay on Jurkat [1] stood at 75%; in the assay on HeLa, 91%; in assay [2], 76%. Further, the viability at 50 µM in assay [5] was determined as 57%. Moreover, the Activity with Jurkat [6] was 70%; in the assay on Jurkat [7], “tde”.

Regarding `Cc1n[nH]c2c1C(c1ccc(Cl)c(Cl)c1)C1=C(COC1=O)N2` (stereo not given), the viability at 5 µM in the assay on Jurkat [1] is 71%; in the assay on HeLa it was 88%; in assay [2] it was 56%.

Regarding `COc1ccc(C2C3=C(COC3=O)Nc3[nH]nc(C)c32)cc1OC` (stereo not given), the viability at 5 µM with Jurkat [1] was determined as 88%; in the assay with HeLa it was 73%; in assay [2] it was 95%.

As to `COc1cc([C@@H]2c3cc4c(cc3[C@H](O)[C@H]3COC(=O)[C@H]23)OCO4)cc(OC)c1OC` [PODOFILOX], the results for the viability at 5 µM (in the assay on Jurkat [1]; with HeLa; in assay [2]) were 18%, 19% and 55%, respectively. For the same compound, the Activity result with Jurkat [3] is “tde”; in the assay on Jurkat [4] it was 70%.

Take `Cc1n[nH]c2c1C(c1ccc(C3C4=C(COC4=O)Nc4[nH]nc(C)c43)cc1)C1=C(COC1=O)N2` (stereo not given): the viability at 5 µM in the assay on Jurkat [1] was determined as 96%; with HeLa, 56%; in assay [2], 99%.

`Cc1n[nH]c2c1C(c1ccccc1)C1=C(COC1=O)N2` (stereo not given): the values for the viability at 5 µM (with Jurkat [1]; with HeLa; in assay [2]) were 87%, 74% and 84%, respectively.

Turning to `COc1ccc(C2C3=C(COC3=O)Nc3[nH]nc(C)c32)cc1` (stereo not given), the results for the viability at 5 µM (with Jurkat [1]; in the assay with HeLa; in assay [2]) were 94%, 73% and 82%, respectively.

For the compound `COc1cc2c(cc1OC)[C@@H](c1cc(OC)c(OC)c(OC)c1)C1=C(COC1=O)N2`, the viability at 5 µM in the assay on Jurkat [1] turned out to be 35%; in the assay with HeLa it was 53%; in assay [2] it was 58%.

Take `Cc1n[nH]c2c1C(c1ccsc1)C1=C(COC1=O)N2` (stereo not given): the viability at 5 µM in the assay with Jurkat [1] came out at 82%; in the assay with HeLa, 98%; in assay [2], 100%.

Take `Cc1n[nH]c2c1C(c1ccccc1Br)C1=C(COC1=O)N2` (stereo not given): the viability at 5 µM in the assay with Jurkat [1] was determined as 90%; with HeLa, 57%; in assay [2] it was 100%.

Turning to `COc1cc(C2C3=C(COC3=O)Nc3[nH]nc(C)c32)cc(Br)c1OC(C)=O` (stereo not given), the viability at 5 µM turned out to be 36% with Jurkat [1], 47% in the assay with HeLa and 46% in assay [2].

As to `Cc1n[nH]c2c1C(C)C1=C(COC1=O)N2` (stereo not given), the figures for the viability at 5 µM (in the assay on Jurkat [1]; in the assay with HeLa; in assay [2]) were 78%, 70% and 97%, respectively.

Take `Cc1n[nH]c2c1C(c1cccc(Cl)c1)C1=C(COC1=O)N2` (stereo not given): the viability at 5 µM in the assay on Jurkat [1] worked out at 76%; with HeLa, 43%; in assay [2] it was 54%.

Regarding `Cc1n[nH]c2c1C(c1ccc(N(C)C)c(Br)c1)C1=C(COC1=O)N2` (stereo not given), the viability at 5 µM in the assay on Jurkat [1] is 34%; with HeLa, 55%; in assay [2], 59%.

Turning to `Cc1n[nH]c2c1C(c1ccc(OC(F)(F)F)cc1)C1=C(COC1=O)N2` (stereo not given), the figures for the viability at 5 µM (in the assay with Jurkat [1]; in the assay on HeLa; in assay [2]) were 97%, 97% and 84%, respectively.

For the compound `CSc1ccc(C2C3=C(COC3=O)Nc3[nH]nc(C)c32)cc1` (stereo not given), the viability at 5 µM in the assay with Jurkat [1] amounted to 87%; in the assay on HeLa it was 45%; in assay [2], 95%.

With `Cc1n[nH]c2c1C(c1cnn(-c3ccccc3)c1Cl)C1=C(COC1=O)N2` (stereo not given), the viability at 5 µM was found to be 94% in the assay on Jurkat [1], 58% in the assay on HeLa and 100% in assay [2].

For `COc1cc(C2C3=C(COC3=O)Nc3[nH]nc(C)c32)cc(OC)c1OC` (stereo not given), the viability at 5 µM in the assay on Jurkat [1] turned out to be 47%; in the assay with HeLa, 50%; in assay [2] it was 58%. For the same compound, the values for the Activity entry in the assay on Jurkat [3] and in the assay with Jurkat [4] were “tde” and 70%, respectively.

For `Cc1n[nH]c2c1C(c1cc(Br)c(O)c(Br)c1)C1=C(COC1=O)N2` (stereo not given), the viability at 5 µM came to 58% with Jurkat [1], 58% with HeLa and 60% in assay [2].
